SMILES strings stand for the structures.

What is called IC50 is the concentration that gives 50% inhibition.

One assay concerns the target NS3 (Hepatitis C virus, UniProt A3EZJ3). The experiment in a line: Inhibitory activity against hepatitis C virus (HCV) NS3 protease. Also noted: species or system Hepacivirus hominis. The procedure, abridged: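 His-tagged HCV NS3 fusion expressed in BL21(DE3) E. coli, purified, quantified by densitometry against BSA. Reaction started with GST-bead 5A5B substrate (3 µg); 37 °C, 15 min or <40% conversion. Cleavage read by SDS-PAGE, Coomassie, densitometry; IC50 determined.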

In the next assay the target is Plasminogen (Homo sapiens, UniProt P00747). The experiment in a line: Inhibitory activity against plasmin. The procedure, abridged: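 Fluorogenic casein-substrate protease kit assay using 0.002U plasmin per reaction at 30 °C, stopped within the linear phase of the reaction; IC50 determined.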
Plasminogen, sequence (P00747 97-580 limits assumed): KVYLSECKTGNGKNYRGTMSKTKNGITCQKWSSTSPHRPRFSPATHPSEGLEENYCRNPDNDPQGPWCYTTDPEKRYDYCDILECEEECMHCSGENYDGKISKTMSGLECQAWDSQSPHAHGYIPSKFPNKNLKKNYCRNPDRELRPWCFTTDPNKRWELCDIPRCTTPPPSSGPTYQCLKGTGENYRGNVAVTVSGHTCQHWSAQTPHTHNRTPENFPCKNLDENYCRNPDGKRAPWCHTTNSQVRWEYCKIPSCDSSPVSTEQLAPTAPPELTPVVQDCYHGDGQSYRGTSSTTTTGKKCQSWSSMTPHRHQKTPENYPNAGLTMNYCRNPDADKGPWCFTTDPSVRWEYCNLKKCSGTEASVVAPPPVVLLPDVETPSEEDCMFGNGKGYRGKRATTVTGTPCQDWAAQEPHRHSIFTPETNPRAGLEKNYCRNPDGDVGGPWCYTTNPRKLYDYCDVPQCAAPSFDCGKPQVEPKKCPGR
Plasminogen, sequence (P00747 581-810 limits assumed): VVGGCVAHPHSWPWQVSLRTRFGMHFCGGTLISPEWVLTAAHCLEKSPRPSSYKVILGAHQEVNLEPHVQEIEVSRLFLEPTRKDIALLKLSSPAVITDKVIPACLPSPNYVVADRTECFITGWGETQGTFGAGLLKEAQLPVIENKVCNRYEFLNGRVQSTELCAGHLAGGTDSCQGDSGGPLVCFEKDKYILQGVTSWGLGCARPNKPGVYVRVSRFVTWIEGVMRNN

NS3, sequence (A3EZJ3 whole entry, the tested form may be a part): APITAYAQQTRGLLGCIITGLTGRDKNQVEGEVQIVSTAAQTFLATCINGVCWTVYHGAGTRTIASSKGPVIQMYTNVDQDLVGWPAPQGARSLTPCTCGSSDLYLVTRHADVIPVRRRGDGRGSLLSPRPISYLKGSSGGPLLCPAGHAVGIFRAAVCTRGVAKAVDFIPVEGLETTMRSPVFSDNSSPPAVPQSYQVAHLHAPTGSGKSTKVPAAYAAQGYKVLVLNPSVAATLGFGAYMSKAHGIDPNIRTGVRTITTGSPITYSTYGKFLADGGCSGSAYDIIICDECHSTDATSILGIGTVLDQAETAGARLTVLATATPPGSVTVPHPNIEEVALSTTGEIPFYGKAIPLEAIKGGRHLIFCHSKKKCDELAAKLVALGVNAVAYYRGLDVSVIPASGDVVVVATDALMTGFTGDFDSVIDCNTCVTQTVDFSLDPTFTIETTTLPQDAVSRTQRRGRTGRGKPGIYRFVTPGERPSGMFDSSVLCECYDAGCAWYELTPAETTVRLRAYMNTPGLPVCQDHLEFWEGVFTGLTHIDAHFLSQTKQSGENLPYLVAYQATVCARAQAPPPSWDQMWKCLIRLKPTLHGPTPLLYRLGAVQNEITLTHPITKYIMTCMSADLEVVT

Turning to `C=CCN1C(=O)/C(=C/c2cc3c(cc2[N+](=O)[O-])OCO3)SC1=S`, the half-maximal inhibitory concentration (IC50) at NS3 is 40 µM; at Plasminogen, less than 1 µM.
The corresponding values for `CCOC(=O)CN1C(=O)/C(=C(\C)c2cccc(OC(=O)N[C@@H](CC(C)C)C(=O)N(CCN(Cc3ccc(C(=O)OC)cc3)Cc3ccc(C(=O)OC)cc3)Cc3ccc(Cl)cc3)c2)SC1=S` are 16 µM and 20 µM.
As to `O=C(O)CN1C(=O)/C(=C/c2cc([N+](=O)[O-])ccc2F)SC1=S`, the half-inhibitory concentration (IC50) against NS3 was found to be 64 µM; on Plasminogen it was 13 µM.
The corresponding values for `COC(=O)CN1C(=O)/C(=C/c2cc3c(cc2[N+](=O)[O-])OCO3)SC1=S` are 71 µM and less than 1 µM.
The corresponding values for `CCOC(=O)CN1C(=O)/C(=C(\C)c2cccc(NS(=O)(=O)c3ccc(-c4ccc(S(=O)(=O)NCCNC(=O)OC(C)(C)C)cc4)cc3)c2)SC1=S` are 15 µM and 20 µM.
Take `C/C(=C1/SC(=S)N(CC(=O)O)C1=O)c1ccc(-c2ccccc2)cc1`: the IC50 on NS3 worked out at 20 µM; at Plasminogen, 7 µM.

(Values after ChEMBL document CHEMBL1134702, “Arylalkylidene rhodanine with bulky and hydrophobic functional group as selective HCV NS3 protease inhibitor” (Bioorg Med Chem Lett, 2001).)
